Bioassay records as filed in PubChem.
A selection: hits, their analogues and other compounds. The true share with any hit is near 0.77%.
bIAP inh – blocks bovine intestinal alkaline phosphatase activity. purified bovine IAP, CDP-star luminescence, 30 min. inhibition, % at 20 µM. 190,000 tested, under 10 active;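 active = over 50% inhibition of intestinal alkaline phosphatase at 20 µM in the single-dose screen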
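test system = bovine IAP enzyme | medium = DEA buffer 100 mM, pH 9.8, with MgCl2 1.0 mM, ZnCl2 0.02 mM | detection = luminescence | dosing = single compound dose of 20 µM, 2% DMSO final | incubation = 30 min reaction at room temperature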
hIAP activ – increases human intestinal alkaline phosphatase activity | 330,000 compounds, 0.16% hits | purified human IAP, CDP-Star luminescence, 30 min; stronger effect = higher value; 1 = vehicle-only enzyme, 0 = enzyme-free background | P09923 | activation factor at 10 µM;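 active = activation factor of the enzyme at least 2-fold when tested at 20 µM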
Target sequence (P09923 whole entry, looked up): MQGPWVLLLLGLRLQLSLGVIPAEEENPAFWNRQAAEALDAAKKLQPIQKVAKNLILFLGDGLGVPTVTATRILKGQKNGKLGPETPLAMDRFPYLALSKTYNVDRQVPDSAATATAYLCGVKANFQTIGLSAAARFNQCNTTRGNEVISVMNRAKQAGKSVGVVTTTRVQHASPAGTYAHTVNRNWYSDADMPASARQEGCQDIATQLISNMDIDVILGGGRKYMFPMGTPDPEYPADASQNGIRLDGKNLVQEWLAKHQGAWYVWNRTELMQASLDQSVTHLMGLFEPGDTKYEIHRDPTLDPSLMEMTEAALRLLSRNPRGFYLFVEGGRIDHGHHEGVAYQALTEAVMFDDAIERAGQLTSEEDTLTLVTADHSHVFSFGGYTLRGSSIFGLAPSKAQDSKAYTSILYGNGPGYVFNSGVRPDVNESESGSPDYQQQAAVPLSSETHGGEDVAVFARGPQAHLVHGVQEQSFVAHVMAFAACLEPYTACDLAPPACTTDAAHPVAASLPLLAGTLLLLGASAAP
mIAP block – mouse IAP inhibition; purified mouse IAP, CDP-Star luminescence, 30 min; inhibition, % at 10 µM; 330,000 compounds, 0.2% hits;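 active = inhibition of at least 40% at 10 µM in the primary screen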;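 also: plate controls were DMSO with enzyme for no effect and no enzyme wells for full effect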
mIAP act – mouse IAP activation; activation factor at 10 µM; 330,000 compounds, 0.24% hits; muIAP, CDP-Star luminescence, 30 min; stronger effect = higher value; 1 = vehicle-only enzyme signal, 0 = enzyme-free wells;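 active = activation factor of at least 2 at 20 µM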
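System: mouse IAP enzyme. Reagent: CDP-Star chemiluminescent phosphatase substrate. Benchmarks: DMSO wells, no-enzyme wells. Times: 30 min enzyme-substrate-compound incubation at room temperature. Detection: luminescence from enzymatic CDP-Star hydrolysis. Doses: test compounds delivered from DMSO solution.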
hIAP inh – blocks human intestinal alkaline phosphatase | P09923 | purified IAP, CDP-Star luminescence, 30 min | inhibition, % at 10 µM | 330,000 compounds, 0.12% hits;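 active = inhibition reaching a set limit with compound at 10 µM in the primary screen, cut at about 35% in these data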;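 also: plate controls were DMSO wells with enzyme for no effect and no-enzyme buffer wells for full effect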
bIAP activator – increases bovine intestinal alkaline phosphatase activity. purified bovine IAP, CDP-star luminescence, 30 min; stronger effect = higher value; fold of DMSO-control signal, blank-subtracted. activation factor at 20 µM. 200,000 compounds, 0.17% hits;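 active = activation factor of 2 or more at 20 µM, a signal rise over negative controls twice the positive control's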
hIAP act conf – human IAP activation confirmation; shares compounds with hIAP activ; purified IAP, CDP-Star luminescence, 30 min; stronger effect = lower value; activation (%Activity, negative = activation), % at 8.3 µM; 880 compounds, 10% hits;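 active = at least twofold enzyme activation in any of six single-dose repeats, which the averaged readout prints as negative percent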
Starred values were filed as active, the others as inactive; . = not tested or not shown.

SMILES | bIAP inh | hIAP activ | mIAP block | mIAP act | hIAP inh | bIAP activator | hIAP act conf
CCCS(=O)(=O)c1nc(S(=O)(=O)c2ccc(C)cc2)c(N2CCC(C(N)=O)CC2)s1 | . | 1.3 | -2 | 1 | -33 | . | .
COc1cc(/C=C2/C(=O)N(c3cccc(Br)c3)N=C2C)cc(OC)c1O | . | 0.64 | 24 | 0.77 | 36* | . | -2
C=CCn1c(CNS(=O)(=O)c2ccc(F)cc2)n[nH]c1=S | . | 0.91 | -6 | 1.1 | 9 | . | .
Cc1ccc(CN(C)c2ccc(S(=O)(=O)N3CCCC3)cn2)cc1 | . | 0.64 | -1 | 1 | 36* | . | -34
S=C(NCc1ccncc1)Nc1ccc(Cl)cc1 | 6 | 2* | -8 | 1.1 | -100 | 0.9 | 7
CC1(C)Cc2c(cnn2-c2ccc(F)cc2)C(NC(=O)CCN2CCCC2=O)C1 (stereo not drawn) | . | 1.2 | 3 | 0.97 | -22 | . | .
CCCCCC(=O)Nc1ccc(Cl)cn1 | -2 | 0.3 | -21 | 1.2 | 70* | 1 | -33
CCOc1cccc(/C=N/NC(=S)Nc2cc(S(=O)(=O)N3CCOCC3)ccc2N2CCOCC2)c1O | 2 | 2.1* | 0 | 1 | -114 | 1 | 1
Cc1ccc(N(Cc2cc3ccccc3[nH]c2=O)C(=O)c2cccs2)cc1C | . | 1 | 0 | 1 | -4 | . | .
COC(=O)c1ccc(NC(=S)NCCc2cccc(C)c2)cc1 | 34 | 1.1 | -94 | 1.9 | -9 | 0.7 | .
Cc1cccc(NC(=O)C2CC(=O)n3cnnc3S2)c1 (stereo not drawn) | -1 | 2.1* | 9 | 0.91 | -114 | 1 | -12
CNC(=O)c1[nH]cnc1C(=O)Nc1ccccn1 | -51 | 2.1* | 13 | 0.87 | -110 | 1.5 | -18
N#Cc1ccc(/C=N/NC(=S)Nc2ccc(S(=O)(=O)N3CCOCC3)cc2)cc1 | . | 1 | 17 | 0.83 | 0 | . | .
CCN(CC)S(=O)(=O)c1ccc(/C=C/C(=O)OCC(=O)Nc2cccnc2Cl)cc1 | . | 1 | 4 | 0.96 | -3 | . | .
COc1ccc(CCN2C(=O)c3ccncc3C2=O)cc1OC | -5 | 2.4* | -9 | 1.1 | -139 | 1.1 | 67
O=C(CCNS(=O)(=O)c1ccc(Cl)cc1)N1CCN(c2ccccn2)CC1 | . | 0.96 | -10 | 1.1 | 4 | . | .
COc1ccc(S(=O)(=O)N2CCC(C(=O)NC3CCCCC3)CC2)cc1OC | . | 0.94 | -1 | 1 | 6 | . | .
Nc1nc(NCCCN2CCOCC2)nc(Nc2cccc(F)c2)c1[N+](=O)[O-] | . | 0.64 | 12 | 0.88 | 36* | . | -18
COc1cccc(/C=N/Nc2nc(-c3cccnc3)nc3ccccc23)c1 | . | 0.42 | 2 | 0.98 | 58* | . | 0
O=C(Nc1ccccc1C(=O)N1CCCC1)c1ncoc1-c1cccc(Cl)c1 | . | 0.87 | -9 | 1.1 | 13 | . | .
Cc1ccc2oc(C(=O)Nc3nonc3C)c(C)c2c1 | . | 0.62 | -4 | 1 | 38* | . | -20
O=C1N=c2ccc(Br)cc2=C1c1sc(=S)n(NS(=O)(=O)c2ccccc2)c1O | 1 | 0.99 | 21 | 0.79 | 1 | 1 | .
Cc1cc(Br)ccc1SCC(=O)OC/C(O)=C(\C#N)c1nc2ccccc2[nH]1 | . | 2.4* | 13 | 0.87 | -140 | . | -67*
COc1cc(/C=C/C(=O)OCC(=O)NC(=O)NC2CCCCC2)ccc1OC(F)F | . | 0.65 | 5 | 0.95 | 35* | . | 79
COc1ccc(S(=O)(=O)N(CC(=O)N2CCOCC2)Cc2ccccc2)cc1 | 16 | 3.2* | 6 | 0.94 | -216 | 0.8 | -3
SMILES | bIAP inh | hIAP activ | mIAP block | mIAP act | hIAP inh | bIAP activator | hIAP act conf
COc1cccc(/C=N/Nc2ccc([N+](=O)[O-])cc2)c1O | . | 0.63 | 14 | 0.86 | 37* | . | -19
Cc1cc(SCC(=O)OCC(=O)NCC2CCCO2)c(C)cc1Br (stereo not drawn) | 0 | 1.1 | 5 | 0.95 | -10 | 1 | .
O=C(Nc1ccccc1C(=O)NCc1cccnc1)c1ccccc1F | . | 0.7 | -12 | 1.1 | 30 | . | .
COc1ccc(NC(=O)C2CCN(Cc3cnn(-c4ccccc4)c3-n3cccc3)CC2)cc1OC | -225 | 2* | -71 | 1.7 | -100 | 3.3* | -55
CC(C)=CCc1c(O)ccc2c1OC(c1ccc(O)c(O)c1)CC2=O (stereo not drawn) | 20 | 0.32 | 32 | 0.68 | 68* | 0.8 | 26
O=C(Nc1ccccc1)Nc1ccc(Br)c(Cl)c1 | 0 | 1.3 | -234 | 3.3* | -29 | 1 | .
CCOC(=O)C1CCN(CC(O)COc2ccc(C(=O)CC)cc2)CC1 (stereo not drawn) | -4 | 0.64 | -4 | 1 | 36* | 1 | -27
COC(=O)c1[nH]c2ccccc2c1NC(=O)CN1CCCCCC1 | -17 | 1.1 | 4 | 0.96 | -7 | 1.2 | .
COCCNC(=O)C(c1cccc(OC)c1)N(Cc1cccs1)C(=O)Cn1nnc2ccccc21 (stereo not drawn) | 9 | 0.92 | -2 | 1 | 8 | 0.9 | .
O=C(NCc1cccc(Cl)c1)C1CCCN(c2ncnc3c2nc2n3CCCCC2)C1 (stereo not drawn) | . | 1.2 | -7 | 1.1 | -16 | . | .
CC[n+]1c(/C=C/c2c[nH]c3ccccc23)ccc2cc(C)ccc21 | 30 | 0.64 | 31 | 0.69 | 36* | 0.7 | -86*
Cc1nnc(SCC(=O)NCCC2=CCCCC2)[nH]c1=O | . | 0.94 | -9 | 1.1 | 6 | . | .
CC(C)c1ccc(NC(=O)c2cccc(Br)c2)cc1 | 18 | 2.4* | -1 | 1 | -145 | 0.8 | -13
N#C/C(=C\c1ccc(O)c(O)c1)C(=O)Nc1ccccc1 | . | 0.48 | 25 | 0.75 | 52* | . | 3
CC(C)(C)OC(=O)N1CCC(NC(=O)c2[nH]cnc2C(=O)Nc2ccc(Cl)cc2)CC1 | . | 1.6 | 3 | 0.97 | -65 | . | .
Cc1ccc(S(=O)(=O)N2CCN(C(=O)CCn3cncn3)CC2)cc1 | . | 0.64 | -5 | 1.1 | 36* | . | -53
Cc1ccccc1CNC(=O)c1ccccc1N | 10 | 0.64 | 0 | 0.99 | 36* | 0.9 | 37
COc1ccccc1CN1CCCC(CN(CCN(C)C)C(=O)C2CCCC2)C1 (stereo not drawn) | . | 1.2 | 1 | 0.99 | -16 | . | .
O=C(NCC1CC1)Nc1ccc(Cl)cc1 | . | 1.1 | -9 | 1.1 | -9 | . | .
COc1cccc(NC(=O)COC(=O)c2ccccc2C(=O)N(C)c2ccccc2)c1 | . | 0.94 | 1 | 0.99 | 6 | . | .
O=C(O)CCn1nnc(-c2cccs2)n1 | 0 | 2* | -4 | 1 | -103 | 1 | 0
Cc1ccccc1NC(=S)NCc1ccc2c(c1)cc(C)n2C | 7 | 0.91 | -27 | 1.3 | 9 | 0.9 | .
O=C(Nc1ccccc1)Nc1ccc(Br)cc1F | 14 | 0.83 | -81 | 1.8 | 17 | 0.9 | .
